Screens deposited in PubChem by Johns Hopkins Ion Channel Center.
TRPC4 block: blocks the mouse TRPC4 cation channel. AID 2247. HEK293 TRPC4beta/mu-opioid, DAMGO-evoked Fluo4 calcium flux; active compounds read low. 300,000 tested, 0.39% active. Q9QUQ5. B-score at 10 µM;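 active = B-score over 3 SD under the library average, no early fluorescence shift, positive overall ratio signal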
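Material: HEK293 cells with stable TRPC4beta plus mu-opioid receptor expression; probe or stimulus: DAMGO in two steps, submaximal then maximal; technique: Fluo4 calcium fluorescence by kinetic imaging, 5 s 1 Hz baseline; measure: integrated fluorescence ratio relative to baseline, converted to per-well B score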
TRPC6 inhibitor: blocks the mouse TRPC6 cation channel; Q61143; HEK293-TRPC6, membrane potential dye, ACh-evoked depolarization; active compounds read low; B-score at 10 µM; 310,000 tested, 1.1% active;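 active = B-score under library mean minus 3 SD, initial fluorescence not abnormally high, positive integrated signal ratio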;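 note: B-score derived from integrated fluorescence ratio over the kinetic read; more negative B-score means stronger inhibition of depolarization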
TRPC6 act: activates the mouse TRPC6 cation channel; Q61143; HEK293-TRPC6 membrane potential dye fluorescence; active compounds read high; B-score at 10 µM; 310,000 tested, 0.13% active; AID 2550;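 active = B-score of the integrated fluorescence ratio above library mean plus 3 SD, and starting fluorescence ratio within library mean plus 5 SD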;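 note: higher score means more depolarization so channel activation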
TRPC4 potent: allosterically enhances the mouse TRPC4 cation channel | Q9QUQ5 | HEK293 TRPC4beta/mu-opioid, DAMGO EC20, Fluo-4 Ca2+ flux; active compounds read high | B-score at 10 µM | 310,000 tested, 0.42% active;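 active = B-score of calcium response area above 5 SD of library B-scores, with initial fluorescence ratio within 5 SD of library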
TRPC4 act: opens the mouse TRPC4 cation channel; HEK293 TRPC4beta/mu-opioid, Fluo4 calcium fluorescence; active compounds read high; B-score at 10 µM; Q9QUQ5; AID 2237; 310,000 tested, 0.49% active;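 active = B-score above 5 SD of library B-scores, and initial fluorescence ratio not above library mean plus 5 SD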;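 note: positive B-score marks a calcium rise read as TRPC4 activation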
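Technique: kinetic Fluo4 calcium fluorescence; Test system: TRPC4beta and mu-opioid receptor HEK293 stable cells; Measure: B-scored integrated calcium fluorescence ratio; Benchmarks: low control buffer alone, high control maximal DAMGO; Schedule: 45 min room-temperature Fluo4 loading, 110 s read.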
Numbers stand for hits; n = inactive; x = no result given. An excerpt weighted towards active compounds, which were near 2.3% of everything screened.

SMILES	TRPC4 block	TRPC6 inhibitor	TRPC6 act	TRPC4 potent	TRPC4 act
CNC[C@H](CC1CCCCC1)NC[C@H](Cc1ccccc1)NCCC12CC3CC(CC(C3)C1)C2	n	n	n	n	152
CN(C)C(CNc1ncnc2sccc12)c1cccs1 (stereo not drawn)	n	n	n	n	70
COc1ccc(C2=CSC3=NCCN23)cc1Cl	n	n	n	n	n
COc1ccc(CN(C(=O)c2snc(C(N)=O)c2N)C(CC(C)C)C(=O)NC2CCCCC2)cc1 (stereo not drawn)	-7	n	n	n	n
O=C(Nc1nnc(-c2ccc(F)cc2)o1)c1cccc([N+](=O)[O-])c1	-6	n	n	n	126
CNCc1ccccc1Sc1cccc2ccccc12	-6	n	n	n	46
Clc1ccc2[nH]c3c(c2c1)CNCC3	n	n	n	19	n
Cc1ccc(OCC(=O)NNC(=S)NC(=O)c2ccc(Br)o2)c(C)c1	-6	n	n	20	69
COc1ccc(-n2cc(CN(C)CCO)c(-c3cccc(F)c3)n2)cc1	n	n	n	n	n
CCc1nnc2c(NCCc3ccccc3)nc3ccccc3n12	n	n	n	n	n
Cc1cccc(OCCOCCN2CCNCC2)c1C	n	n	n	n	133
CCn1cc(C(=O)Nc2ccc(C)cc2[N+](=O)[O-])c(C)n1	n	n	n	n	n
COc1ccccc1N1CCN(CCN2C(=O)C3CCCN3C2=O)CC1 (stereo not drawn)	n	n	n	n	n
Cn1cc(C(=O)N/N=C/C2=C(N3CCOCC3)C(=C\c3ccccc3)/CC2)ccc1=O	n	n	n	n	n
c1ccc(-c2ccc(-c3ccccn3)nn2)nc1	n	-11.1	n	n	n
COCCCNc1nc2cc(OC)c(OC)cc2c2nc(-c3ccccc3)nn12	n	n	n	n	n
CC(O)[C@H]1CNCCN1CCc1cc(C(F)(F)F)cc(C(F)(F)F)c1 (stereo partly drawn)	n	n	n	n	n
Cc1ccc(Cl)c(NC(=O)CN2CCNC(=O)C2)c1Cl	n	n	n	n	n
CC(=O)c1ccc(N2CCN(C(=O)/C=C/c3ccc(S(=O)(=O)NCc4ccco4)cc3)CC2)cc1	n	n	n	12	n
COc1ccccc1N1CCN(C(=O)c2cc(-c3ccccc3)on2)CC1	n	n	n	n	n
C/C(N)=C(/C#N)C(=O)COC(=O)CC12CC3CC(CC(C3)C1)C2	-7	n	n	n	n
CCNC(=O)c1cc(Cl)ccc1OC	n	n	n	n	n
COc1ccc(CN2CCN(Cc3ccc(C(F)(F)F)cc3)CC2)c(OC)c1	-6	n	n	n	n
N#Cc1ncc(-c2ccc3c(c2)OCCOCCOCCOCCO3)nc1C#N	n	n	n	n	n
CC1(c2ccc(Cl)cc2)NC(=O)N(CN2CCOCC2)C1=O (stereo not drawn)	n	n	n	n	n
SMILES	TRPC4 block	TRPC6 inhibitor	TRPC6 act	TRPC4 potent	TRPC4 act
COc1ccc(NC(=O)c2cccnc2SC)cc1S(=O)(=O)N1CCCCC1	n	n	n	n	n
Cc1cccc(-c2nc(C#N)c(NCC3CCCO3)o2)c1 (stereo not drawn)	n	n	n	n	n
CN(C(=O)CO/N=C/c1ccc(Cl)cc1)c1ccccc1	n	n	n	n	n
Cc1ccccc1CNC(=O)CC1C(=O)NCCN1Cc1c(F)cccc1Cl (stereo not drawn)	n	n	n	n	n
CCCCN(CC)CCCNC(=S)Nc1ccc2nc(N3CCN(CC)CC3)cc(C)c2c1	n	n	n	n	71
Cc1cc([N+](=O)[O-])ccc1NC(=O)CSc1nnc(C)n1C	n	n	n	n	n
CC1CN(C(=S)Nc2ccc(SC(F)F)cc2)CC(C)O1 (stereo not drawn)	n	-6.5	n	n	n
Cc1cc(OCC(=O)NNC(=S)NC(=O)c2cccs2)ccc1Cl	n	n	n	19	n
CCN1C(N(C)CCc2cccs2)=N[C@@H](c2ccccc2)C(C(=O)OC)=C1C	-5	n	n	n	n
c1ccc(CC2CCCNC2)cc1 (stereo not drawn)	n	n	n	n	90
COc1ccc(NC(=O)c2cc(C)on2)cc1	n	n	n	n	n
S=C(NCCc1cnc[nH]1)NC1CCCC1	n	n	n	n	98
Nc1sc(-c2ccccc2)n[n+]1Cc1cccc2cccnc12	n	n	n	n	58
CCOCCCn1c(=S)[nH]c2cc(C(=O)NC3CCCC(C)C3C)ccc2c1=O (stereo not drawn)	n	n	n	n	n
NCCc1nnc(SCc2ccccc2Cl)o1	n	n	n	n	n
COc1ccccc1OCC(=O)Nc1ccc(Cl)cc1	-7	n	n	n	n
CCC(C)n1c(SCC(=O)Nc2cc(C)on2)nc2ccccc2c1=O (stereo not drawn)	n	n	n	n	44
CC(O)c1nc2ccccc2n1CC(=O)N1CCN(c2ccccc2)CC1 (stereo not drawn)	n	n	n	n	n
CCOC(=O)c1cnc2c(Cl)cccc2c1NCCN1CCOCC1	n	n	n	n	n
CCN(CC)CCNC(=O)c1cc2c(-c3cccc(OC)c3)nn(C)c2s1	n	n	n	17	n
N=c1c2c(n(Cc3ccc(Cl)cc3)c3c1CCC3)CCC2	-7	n	n	n	n
COCCn1nnnc1C(c1cccc(OC)c1OC)N1CCN(C(=O)c2ccco2)CC1 (stereo not drawn)	n	n	n	n	n
COc1ccc(/C=N/Nc2nc3ccccc3o2)cc1O	n	n	n	n	n
CCOC(=O)C1CCN(C(c2cc3c(C)ccc(C)c3[nH]c2=O)c2nnnn2C2CCCCC2)CC1 (stereo not drawn)	n	n	n	n	n
CCCNc1nc(-c2ccccc2)c(C(=O)OCC)cc1C#N	n	n	n	n	n
CC(C)c1ccccc1OCCCCCNCCO	n	n	n	13	n
O=C(NCc1ccc2c(c1)OCO2)c1ccc(NC(=O)C2CCCO2)cc1 (stereo not drawn)	n	n	n	n	n
COCCn1c(SCC(=O)NCCc2ccc(OC)c(OC)c2)nc2c([nH]c3ccccc32)c1=O	n	n	n	11	n
